An excerpt weighted towards active compounds, which were near 3.7% of everything screened.
hERG protect: hERG rescue from dofetilide block, primary screen, cell-based, CHO-hERG, FluxOR thallium flux, dofetilide IC70. Voltage-gated inwardly rectifying potassium channel KCNH2 (Homo sapiens), Q12809. dofetilide IC70 present. activation (rescue from dofetilide block), less the hit threshold, % at 10 µM. 0.51% of 310,000 active. AID 1511, 2009;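 active = activation above the mean of controls blocked by dofetilide plus 5 SD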;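 also: thallium influx through hERG after potassium depolarization seen as dye fluorescence rise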
Kir21 inh: inhibitors of mouse Kir2.1 inward-rectifier potassium channel | Inward rectifier potassium channel 2 (Mus musculus), P35561 | HEK293-Kir2.1, FluxOR thallium flux fluorescence; stronger effect = lower value | B-score at 10 µM | 0.85% of 310,000 active | AID 1672, 2009;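 active = fluorescence ratio B-score at or below minus 3 SD of library scores, with starting-brightness B-score within 2 SD, cut at about -4.2 in these data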;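 also: channel flux triggered by added potassium and thallium sulfate stimulus; B-score of peak minus minimum fluorescence over baseline after thallium stimulus; more negative B-score means stronger Kir2.1 block with less thallium influx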
Target sequence (P35561 whole entry, looked up): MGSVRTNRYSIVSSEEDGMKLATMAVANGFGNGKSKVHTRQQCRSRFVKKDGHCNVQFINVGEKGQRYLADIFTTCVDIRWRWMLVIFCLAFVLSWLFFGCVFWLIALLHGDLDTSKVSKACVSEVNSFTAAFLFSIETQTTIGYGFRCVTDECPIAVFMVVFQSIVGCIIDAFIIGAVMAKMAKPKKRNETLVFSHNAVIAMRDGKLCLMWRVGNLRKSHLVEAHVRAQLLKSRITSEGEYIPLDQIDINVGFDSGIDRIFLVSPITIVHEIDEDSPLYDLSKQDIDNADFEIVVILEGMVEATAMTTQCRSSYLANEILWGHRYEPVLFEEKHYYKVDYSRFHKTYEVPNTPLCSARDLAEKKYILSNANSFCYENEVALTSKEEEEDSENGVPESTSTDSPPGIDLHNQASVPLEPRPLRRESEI
KCNK9 block: KCNK9 potassium channel inhibitors, primary screen, HEK293 cells, thallium flux. Potassium channel subfamily K member 9 (Homo sapiens), Q9NPC2. FluxOR thallium flux fluorescence; stronger effect = lower value. B-score at 10 µM. 1.2% of 310,000 active;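 active = ratio B-score over 3 SD below the library mean, with starting fluorescence within 5 SD of its mean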;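 also: negative B-score means less thallium flux so channel inhibition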
KCNK3 inh: human KCNK3 channel inhibitors, primary screen, CHO cells, FluxOR thallium flux, B-score; Potassium channel subfamily K member 3 (Homo sapiens), O14649; FluxOR fluorescence; stronger effect = lower value; 0.84% of 340,000 active; B-score at 10 µM;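 active = B-score under library mean minus 4 SD, starting fluorescence ratio at most library mean plus 5 SD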;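 also: more negative B-score means stronger inhibition of thallium flux through KCNK3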
KCNQ1 pot: potentiators or activators of KCNQ1 channel, primary screen, cell-based, thallium flux, high-throughput; CHO-K1 KCNQ1, thallium flux FluxOR fluorescence; stronger effect = higher value; B-score at 10 µM; Potassium voltage-gated channel subfamily KQT member 1 (Homo sapiens), P51787; AID 2648, 2010; 0.35% of 310,000 active;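 active = fluorescence ratio B-score, a plate-corrected score, at least three library SD, with initial intensity B-score within 5 SD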
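Test system: CHO-K1 cells stably expressing KCNQ1 / Medium: assay buffer / Also added: depolarizing K+/Tl+ stimulus, K2SO4 and Tl2SO4 each 12.5 mM in 5x stock / Incubation: 90 min dye loading and 20 min compound exposure, both at room temperature / Signal: thallium influx via FluxOR fluorescence, kinetic imaging / Evaluation: B score of baseline-normalized fluorescence ratio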
KCNQ1 block: inhibitors of human KCNQ1 channel, primary screen, cell-based, thallium flux, high-throughput. B-score at 10 µM. CHO-K1 KCNQ1, FluxOR thallium flux fluorescence; stronger effect = higher value. AID 2642, 2010. Potassium voltage-gated channel subfamily KQT member 1 (Homo sapiens), P51787. 1.3% of 310,000 active;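 active = compounds whose thallium flux B-score, printed positive for inhibition, exceeds three library SD while starting fluorescence stays within three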;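 also: channel opened by potassium depolarization with thallium stimulus after 20 min compound exposure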
KCNK9 block conf: KCNK9 potassium channel inhibitors, confirmation, HEK293 cells, thallium flux, duplicate | FluxOR thallium flux fluorescence | shares compounds with KCNK9 block | 43% of 4,900 active | inhibition, % at 10 µM;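 active = thallium signal inhibited by more than 5 SD of the compound-free buffer control wells, on both duplicate plates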;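 also: 0% = assay buffer control wells without compound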
Kir2-1 spec: mouse Kir2.1 channel inhibition, confirmation, selectivity assay for KCNK9 modulator project, cell-based, HEK293, thallium flux | shares compounds with KCNK9 block | Kir2.1 cells, FluxOR thallium flux fluorescence | inhibition, % at 10 µM | 4% of 4,900 active | AID 492993, 2010;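 active = thallium signal drop more than 5 SD beyond the mean of the no-compound control wells, seen in both duplicate plates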;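 also: signal is fluorescence rise after thallium addition divided by baseline fluorescence; plate controls were assay buffer only for no effect and full block by chlorpromazine control for full effect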
HEK293 Tl ctr: thallium flux in non-induced HEK293 cells, confirmation, counter-screen for KCNK9 inhibitor project, cell-based, second counter screen, non-induced KCNK9-HEK293 | shares compounds with KCNK9 block | FluxOR thallium flux | inhibition, % at 10 µM | 40% of 4,900 active;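 active = thallium signal drop beyond 5 SD of the untreated control mean, on both duplicate plates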;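 also: plate controls were buffer only IC0 wells for no effect and SID17386958 at its maximal inhibitory level for full effect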
The depositor's hits bear a star; i = inactive; x = not tested or not shown.

SMILES	hERG protect	Kir21 inh	KCNK9 block	KCNK3 inh	KCNQ1 pot	KCNQ1 block	KCNK9 block conf	Kir2-1 spec	HEK293 Tl ctr
Cc1ccccc1OCC(=O)NNC(=O)Cn1[nH]c(=O)c2ccccc2c1=O	x	x	x	i	x	x	x	x	x
CC(C)c1ccc(C2C3=C(COC3=O)Nc3cc4c(cc32)OCO4)cc1 (stereo not drawn)	-17	1.1	-9.4*	i	i	i	i	i	i
C#CCOc1ccccc1/C=N/NC(=O)c1ccccc1OCc1ccccc1	-15	0.07	-9.6*	i	i	i	30%*	i	41%*
COc1ccc(NC(=O)c2cccc(NC3=NC4CS(=O)(=O)CC4S3)c2)cc1Cl (stereo not drawn)	-12	-0.56	i	i	i	i	x	x	x
CN(C[C@H](Cc1ccccc1)N(C[C@@H](Cc1cccc2ccccc12)N(CCc1ccccc1)N=O)N=O)N=O	-5	1.3	-8.5*	i	i	i	i	i	38%*
CC[C@]1(C(=O)OC)[C@H]2C(=O)N(Cc3ccccc3)C(=O)[C@H]2[C@H]2CN=C(SCC3CC3)N21	x	x	x	i	x	x	x	x	x
CCOCCCNC(=S)NCCCNc1nc2ccc(C)cc2cc1C#N	-14	0.14	i	x	i	i	x	x	x
CCOCc1c(C(=O)Nc2ccccc2N2CCN(C)CC2)oc2ccccc12	x	x	x	i	x	x	x	x	x
COc1cccc(S(=O)(=O)NCc2ccc(C(=O)N3CCN(C)CC3)cc2)c1	-6	5.9e-16	i	i	i	i	x	x	x
CC1CC(C)CN(C(=O)c2ccc(C(=O)c3ccccc3)cc2)C1 (stereo not drawn)	-13	1.6	i	i	i	i	i	i	i
Cc1ccc(C(=O)NCc2ccncc2)cc1S(=O)(=O)N1CCCCC1	-8	-0.01	i	i	i	i	x	x	x
Cc1sc(NC(=O)/C=C/c2ccco2)c(C(=O)O)c1C	-12	0.28	i	i	i	i	x	x	x
CCn1cc(CNC(=O)C2CCC(=O)N(Cc3ccc(Cl)cc3)C2)cn1 (stereo not drawn)	-7	1.9	i	i	i	i	x	x	x
COc1ccc(S(=O)(=O)NCC(c2cccs2)N2CCc3ccccc3C2)cc1 (stereo not drawn)	-11	-1.4	i	i	i	i	x	x	x
Cc1ccc(OCc2cc(C(=O)NC(C)Cc3cnccn3)no2)cc1C (stereo not drawn)	-10	-0.1	i	i	i	i	x	x	x
Cc1cc(C)c(C(=O)C(C)OC(=O)c2ccc(Cl)nc2)cc1C (stereo not drawn)	-9	0.44	i	i	i	i	i	i	i
COc1ccc(OC)c(C(=O)CN2CCN(S(=O)(=O)c3ccc(Br)cc3)CC2)c1	-9	1.3	i	i	i	i	i	i	i
Cc1cccc([N+](=O)[O-])c1NC(=O)CN(Cc1ccccc1)Cc1ccccc1	-6	-0.17	-8.8*	i	i	i	30%*	i	37%*
Cc1nc(C(=O)N2CCc3c([nH]c4ccccc34)C2c2cc(F)ccc2F)cs1 (stereo not drawn)	-14	1.2	-10*	i	i	i	46%*	i	31%*
O=C(N[C@@H](Cc1ccc(Br)cc1)C(=O)O)OCC1c2ccccc2-c2ccccc21	-5	-0.01	i	i	i	i	i	i	i
CCSC1=C(C#N)C2(CCCCC2)C(C#N)=C(N)N1	-21	-2.1	i	i	i	i	x	x	x
CCOC(=O)N1CCN(C(=O)/C(=C/c2ccc(N(C)C)cc2)NC(=O)c2ccccc2)CC1	x	x	x	i	x	x	x	x	x
